# From PubChem BioAssay
# tolC growth inh: growth inhibitors of E. coli BW25113 tolC mutant; OD615; growth inhibition, % at 10 µM (by protocol); 2.2% of 65,000 active;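 active means growth inhibition at or above a cutoff equal to the mean over every tested compound plus 3 SD, cut at about 60% in these data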;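 further: growth measured after 20 h incubation at 37 °C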
#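 Assay system: tolC-deleted E. coli BW25113. Medium: kanamycin-containing LB broth (50 µg/mL). Dosing: 10 µM final, single dose. Timing: bacterial growth with compound for 20 h at 37 °C. Detection: A615 absorbance measurement. Read-out basis: growth inhibition in percent.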
# E coli WT exp: blocks growth of wild type E. coli BW25113; OD600 absorbance; growth inhibition, % at 100 µM; 0.15% of 98,000 active;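 active means growth inhibition above about 50% at one test dose, limit read from the data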;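 further: growth measured after 20 h incubation at 37 °C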
# PostGolgi ctrl: growth of the yeast control strain, post-Golgi counter-screen. efflux-deficient yeast background strain, growth absorbance A615, 16 h. inhibition, % at 10 µM. 5% of 98,000 active
# PLAP act: activates human placental alkaline phosphatase; P05187; purified PLAP enzyme, luminescent substrate read-out; hits give high values; activation fold at 20 µM; 1.2% of 96,000 active; in the data active means activation fold above about 2
# HePTP inhibitor: inhibitors of human HePTP phosphatase; inhibition, % at 20 µM; recombinant HePTP phosphatase activity, OD absorbance; 0.64% of 110,000 active; AID 521; in the data active means inhibition above about 50%;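 further: plate controls were vehicle for no effect and reference inhibitor for full effect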
# Target sequence (P35236 whole entry, looked up): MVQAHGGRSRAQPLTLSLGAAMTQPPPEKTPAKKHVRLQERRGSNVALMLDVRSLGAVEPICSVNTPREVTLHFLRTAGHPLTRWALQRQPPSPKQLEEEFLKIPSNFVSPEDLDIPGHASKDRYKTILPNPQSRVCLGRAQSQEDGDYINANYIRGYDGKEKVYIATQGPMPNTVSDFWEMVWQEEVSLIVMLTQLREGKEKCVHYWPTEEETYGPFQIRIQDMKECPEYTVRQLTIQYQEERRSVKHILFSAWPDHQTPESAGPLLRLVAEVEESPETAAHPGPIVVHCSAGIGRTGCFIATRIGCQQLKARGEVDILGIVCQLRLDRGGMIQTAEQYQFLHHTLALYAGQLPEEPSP
# PostGolgi yeast: growth inhibition of a yeast mutant, post-Golgi transport screen | 0.9% of 98,000 active | inhibition, % at 10 µM | post-Golgi transport phenotypic cell assay;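 further: yeast cells grown in 1536-well plates; yeast grown about 18 h at 30C before absorbance read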
# * marks the source's active call; other numbers are inactive results; · = no result shown. The list is not random: actives were taken first. Their share in the collection is about 5.4%. Unless noted, no stated cut-off is given here; in the data, active means inhibition above about 30%; inactive means the rest.
SMILES,tolC growth inh,E coli WT exp,PostGolgi ctrl,PLAP act,HePTP inhibitor,PostGolgi yeast
COc1cc(Br)cc(/C=N/NC(=O)COc2cccc(Cl)c2)c1O,·,·,·,·,98.9*,·
CC(=O)Nc1ccc(S(=O)(=O)NCC2CCC(C(=O)N3CCN(c4ccccn4)CC3)CC2)cc1 (stereo not drawn),-1.3,-2.0,-0.7,1.3,8.2,-3.1
CN(C)c1ccc(/C=C2\N=C(c3cc4ccccc4oc3=O)OC2=O)cc1,·,·,·,·,-10.3,·
O=c1c(Cc2ccc(Cl)cc2Cl)c(O)ccn1Cc1ccc(Cl)cc1,·,2.0,62.0*,1.3,·,14.0
COc1ccc(S(=O)(=O)N2CCN(C(=O)c3cccc(F)c3)CC2)cc1,·,·,·,·,-0.7,·
CC1=C(C(=O)OCC(C)C)C(c2ccc(Br)cc2)NC(=O)N1 (stereo not drawn),·,·,·,·,59.6*,·
Cc1ccc(C)c(-c2cc(C(=O)NCc3cccs3)c3ccccc3n2)c1,·,-12.0,8.6,1.1,·,-15.6
Cc1noc(C)c1CSc1nnc(-c2ccncc2)n1-c1cccc(Cl)c1C,2.3,0.0,-3.4,1.4,-10.6,-4.7
Cc1ccccc1-c1nc(CN2CCC(C(=O)NC3CCN(Cc4ccccc4)CC3)CC2)c(C)o1,2.2,·,·,·,17.7,·
CCOC(=O)c1c(C)n(C)c2ccc(OC(=O)c3ccoc3)cc12,-3.7,-10.0,31.6*,1.3,6.0,6.9
Cc1cc(NC(=O)CSc2nc3ccc(Cl)cc3[nH]2)no1,·,8.0,13.5,2.7*,·,4.0
COc1ccc(CCNc2oc(COc3ccccc3F)nc2C#N)cc1,88.5*,-6.0,15.5,1.3,8.3,2.1
Cc1cccc(N2CCN(C(=O)Cn3sc4nc(C)cc(C)c4c3=O)CC2C)c1 (stereo not drawn),-4.9,0.0,5.8,1.7,-10.4,23.0
COC(=O)c1cccc(S(=O)(=O)N2CCC(NC(=O)Nc3cccc(F)c3)CC2)c1,9.6,-8.0,-10.7,1,1.4,19.5
CC1CCc2cc(F)ccc2N1C(=O)c1cc2nc(-c3ccco3)cc(C(F)(F)F)n2n1 (stereo not drawn),62.7*,-3.0,20.2,1.4,3.6,1.8
CN(CCC#N)C(=O)CSc1ncnc2sc(-c3ccccc3)cc12,26.5,-10.0,20.2,1.5,-4.6,-5.4
COC(=O)c1sccc1NC(=O)CSc1ccccc1NS(=O)(=O)c1ccc(Br)cc1,·,-15.0,31.8*,1.5,·,-20.1
CSCC[C@@H](Nc1nc(-c2ccccc2)nc2c1oc1ccccc12)C(=O)O,35.1,1.0,-3.4,1.4,14.8,5.9
Clc1ccc(OCCn2c(-c3ccco3)nc3ccccc32)cc1,·,-9.0,53.2*,1.5,·,-2.9
O=C(CCN1CCCCCC1)Nc1ccc(F)cc1,-15.0,5.0,22.5,0.9,-4.9,-3.8
COc1ccc(S(=O)(=O)Nc2ccc(S(=O)(=O)N3CCCC3)cc2)cc1,·,0.0,7.5,1.2,·,4.5
CCCCCCn1c2c(c(=N)c3c1CCC3)CCC2,89.9*,24.0,17.2,0.8,3.4,-5.9
COc1ccc(CN2C(=O)CN(C3CCCCCC3)C(=O)C2c2ccc(OC)c(OC)c2)cc1 (stereo not drawn),-5.8,0.0,0.1,1.1,0.3,0.2
COCCNS(=O)(=O)c1ccccc1,·,0.0,-3.9,0.9,·,-8.7
COCCN(Cc1cc2cccc(C)c2[nH]c1=O)C(=O)c1ccccc1,-11.6,-5.0,34.5*,1.4,6.1,6.1
SMILES,tolC growth inh,E coli WT exp,PostGolgi ctrl,PLAP act,HePTP inhibitor,PostGolgi yeast
Cc1cc(C(=O)CSc2nc3ccc(Cl)cc3[nH]2)c(C)n1CC1CCCO1 (stereo not drawn),·,-8.0,9.7,1.9,·,0.9
O=C(CSc1nc2ccc([N+](=O)[O-])cc2[nH]1)c1ccc(F)cc1,·,·,·,·,-4.7,·
CC(C)(C)OC(=O)CC(O)(c1ccccc1)C(F)(F)F (stereo not drawn),·,·,·,·,-1.2,·
Cc1ccc(-c2[nH]nc(N)c2N=Nc2ccccc2C)cc1,·,1.0,62.9*,1,·,53.6*
O=[N+]([O-])c1cc(Cl)ccc1NCCCNS(=O)(=O)c1ccccc1,·,·,·,·,-1.3,·
CCOc1ccc(N2C(=O)NC(=O)/C(=C/c3ccc(-c4ccc(C(=O)O)c(Cl)c4)o3)C2=O)cc1,·,·,·,·,102.6*,·
CC(C)Cc1ccc(S(=O)(=O)N2CCOCC2)cc1,·,5.0,24.7,0.9,·,0.2
N#Cc1c(N)oc(-c2ccc3c(c2)OCO3)c1-c1ccc2c(c1)OCO2,72.3*,-3.0,21.6,1,0.1,-2.8
O=C(NCCc1ccc(Cl)cc1)Nc1cccc(Cl)c1,·,-2.0,34.1*,0.7,·,4.5
COc1ccc(-c2noc(CCC(=O)Nc3cccc(C)c3)n2)cc1,12.1,-5.0,3.4,1.2,4.5,-4.0
CCOc1c(Br)cc(CNc2ncn[nH]2)cc1OC,-0.7,2.0,3.9,1.7,7.0,11.4
COc1ccc(Cl)cc1NC(=O)Nc1cccc([N+](=O)[O-])c1C,·,-7.0,41.8*,0.9,·,2.4
O=C(CCSc1ccccc1)NCCN1CCOCC1,-13.3,9.0,39.0*,1,11.0,-4.3
COc1ccc(-n2c(COc3ccccc3)nnc2SCc2ccc(C#N)cc2)cc1,63.4*,-29.0,15.6,1,15.9,2.1
O=C1C(=O)N(Cc2ccco2)C(c2cccc(Cl)c2)/C1=C(\O)c1ccc2c(c1)OCCO2 (stereo not drawn),69.7*,3.0,1.1,·,-10.7,0.5
COC(=O)c1cccc(NC(=O)C(C)N2C(=O)c3ccccc3C2=O)c1 (stereo not drawn),6.9,-3.0,2.7,0.8,-6.8,-4.4
CC1(C)CC(=O)C2=C(C1)N=c1s/c(=C/c3ccc(F)c(F)c3)c(=O)n1C2c1ccc(F)cc1 (stereo not drawn),·,0.0,31.0*,1.2,·,22.8
COc1cc(Br)cc(CN2CCN(C=O)CC2)c1O,-4.0,12.0,0.1,1.1,4.7,3.6
O=C(CSCC(=O)NC1CC1)Nc1ccccc1,17.3,2.0,5.4,1.4,-13.4,24.2
Cc1ccc(-c2nc(SCC(N)=O)c(C#N)c3c2CCCC3)cc1,·,-8.0,43.6*,0.9,·,6.8
O=C(O)c1ccc2c(c1)C(=O)N(c1cc(C(=O)O)ccc1Br)C2=O,-0.3,4.0,30.2*,1,-3.7,-4.0
Cc1ccc([N+](=O)[O-])cc1-c1ccc(/C=C2/C(=O)NN(c3ccc(Cl)cc3)C2=O)o1,·,·,·,·,94.1*,·
CCOC(=O)c1c(NS(C)(=O)=O)sc2c1CCC(C)C2 (stereo not drawn),11.9,-6.0,31.6*,1.7,1.3,-3.0
O=C(COc1ccc(Cl)cc1Cl)N1CCCN(C(=O)COc2ccc(Cl)cc2Cl)CC1,·,-10.0,74.9*,1.5,·,-4.7
